# Data as given in ChEMBL document CHEMBL1137839, “Potent antitumor N-mustard derivatives of 9-anilinoacridine, synthesis and antitumor evaluation” (Bioorg Med Chem Lett, 2004).
# Assays:
# [1] = test system: CCRF-CEM; experiment: Concentration required for growth inhibition of human lymphoblastic leukemic cell line (CCRF-CEM) was determined; assay type: functional, cell-based
# Summary of the method: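 Leukemic CCRF-CEM cells and their vinblastine-resistant (CCRF-CEM/VBL) and taxol-resistant (CCRF-CEM/taxol) sublines were incubated for 72 h. Growth inhibition was read by XTT assay and expressed as IC50. For the resistant sublines, fold resistance was calculated relative to the parent CCRF-CEM IC50.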
# [2] = test system: Mus musculus; experiment: Average change in body weight of mice bearing human mammary carcinoma (MX-1) xenograft on 26th day of administration (dose = 1-2 mg/kg); assay type: functional
# Summary of the method: (§1)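 Nude mice (n = 3) bearing human MX-1 mammary carcinoma xenografts (Day 0). Intravenous treatment started on D11, when tumors were 80–120 mm3, at 1–2 mg/kg on a Q3D × 7 schedule. Body weight was taken as total body weight minus tumor weight. Animals with excessive tumor burden (>3500 mm3) were sacrificed.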
# [3] = test system: Mus musculus; experiment: Average change in body weight of mice bearing human mammary carcinoma (MX-1) xenograft on 17th day of administration (dose = 1-2 mg/kg); assay type: functional; summary of the method: as §1
# [4] = Average tumor size of human mammary carcinoma (MX-1) xenograft in mice on 23th day of administration (dose = 1-2 mg/kg); assay type: organism-based; details: mouse, in vivo
# Summary of the method: (§2)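 Human MX-1 breast carcinoma xenografts in nude mice (n = 3) with tumors established on Day 0. Dosing was iv, 1–2 mg/kg Q3D × 7, beginning D11 at tumor size 80–120 mm3. Tumor size was tracked in mm3, and mice were sacrificed when tumors exceeded 3500 mm3.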
# [5] = test system: HCT-116; experiment: Concentration required for growth inhibition of human HCT116 colon tumor cell line […] was determined; assay type: functional, cell-based
# [6] = Concentration required for growth inhibition of taxol resistant human lymphoblastic leukemic cell line (CCRF-CEM/taxol) was determined; assay type: functional, cell-based
# Summary of the method: (§3)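 Drug-resistant human lymphoblastic leukemia sublines (vinblastine-resistant CCRF-CEM/VBL; taxol-resistant CCRF-CEM/taxol). Growth inhibition measured by XTT assay after 72 h incubation, reported as IC50.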
# [7] = Average tumor size of human mammary carcinoma (MX-1) xenograft in mice on 17th day of administration (dose = 1-2 mg/kg); assay type: organism-based; details: mouse, in vivo; summary of the method: as §2
# [8] = test system: Mus musculus; experiment: Average change in body weight of mice bearing human mammary carcinoma (MX-1) xenograft on 23th day of administration (dose = 1-2 mg/kg); assay type: functional; summary of the method: as §1
# [9] = Concentration required for growth inhibition of vinblastine resistant human lymphoblastic leukemic cell line (CCRF-CEM/VBL) was determined; assay type: functional, cell-based; summary of the method: as §3
# [10] = test system: Mus musculus; experiment: Average change in body weight of mice bearing human mammary carcinoma (MX-1) xenograft on 20th day of administration (dose = 1-2 mg/kg); assay type: functional; summary of the method: as §1
# [11] = test system: A549; experiment: Concentration required for growth inhibition of […] was determined; assay type: functional, cell-based; details: Homo sapiens
# [12] = test system: Mus musculus; experiment: Average change in body weight of mice bearing human mammary carcinoma (MX-1) xenograft on 14th day of administration (dose = 1-2 mg/kg); assay type: functional; summary of the method: as §1
# [13] = Average tumor size of human mammary carcinoma (MX-1) xenograft in mice on 20th day of administration (dose = 1-2 mg/kg); assay type: organism-based; details: mouse, in vivo; summary of the method: as §2
IC50 [5] [nM],IC50 [11] [nM],Structure (SMILES),IC50 [1] [nM],IC50 [6] [nM],IC50 [9] [nM],other results
–,–,ClCCN(CCCl)CCOc1cccc(Nc2c3ccccc3nc3ccccc23)c1,90,–,–,–
–,–,ClCCN(CCCl)CCOc1ccc(Nc2c3ccccc3nc3ccccc23)cc1,20,60,60,–
–,–,Cc1cccc2c(Nc3ccc(OCCN(CCCl)CCCl)cc3)c3cccc(C(=O)NCCN(C)C)c3nc12,770,–,–,–
–,47,Nc1cc(CO)cc(Nc2c3ccccc3nc3ccccc23)c1,750,600,1600,–
–,–,Cc1cccc2c(Nc3cccc(OCCN(CCCl)CCCl)c3)c3cccc(C(=O)NCCN(C)C)c3nc12,3,–,–,–
2.6,2.9,CC(=O)O[C@H]1C(=O)[C@@]2(C)[C@H]([C@H](OC(=O)c3ccccc3)[C@]3(O)C[C@H](OC(=O)[C@H](O)[C@@H](NC(=O)c4ccccc4)c4ccccc4)C(C)=C1C3(C)C)[C@]1(OC(C)=O)CO[C@@H]1C[C@@H]2O [PACLITAXEL],1.5,140,1620,–
8.7,9.9,CC[C@]1(O)C[C@@H]2CN(CCc3c([nH]c4ccccc34)[C@@](C(=O)OC)(c3cc4c(cc3OC)N(C)[C@H]3[C@@](O)(C(=O)OC)[C@H](OC(C)=O)[C@]5(CC)C=CCN6CC[C@]43[C@@H]65)C2)C1 [VINBLASTINE],1.2,29,540,–

Structure (SMILES),IC50 [5] [nM],IC50 [11] [nM],IC50 [1] [nM],IC50 [6] [nM],IC50 [9] [nM],other results
OCc1cc(Nc2c3ccccc3nc3ccccc23)cc(OCCN(CCCl)CCCl)c1,5.5,5.6,7,30,7.5,Weight [2]: -3.9 g; Weight [3]: -1.4 g; T/C [4]: 0.14; T/C [7]: 0.37; Weight [8]: -3 g; Weight [10]: -3 g; Weight [12]: 1.2 g; T/C [13]: 0.17
